Assay results from ChEMBL document CHEMBL1144664, “Design, synthesis, and SAR of new pyrrole-oxindole progesterone receptor modulators leading to 5-(7-fluoro-3,3-dimethyl-2-oxo-2,3-dihydro-1H-indol-5-yl)-1-methyl-1H-pyrrole-2-carbonitrile (WAY-255348)” (J Med Chem, 2008).
Activity calls are given as the source filed them. The rule behind the calls is not given here.

Experiments:
Rhesus monkey [1] = experiment: Effect on functionalis KI67 assessed as number of KI67 labeled cells of rhesus monkey; assay type: functional, Macaca mulatta
In short: (§1)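 Adult female rhesus macaques (n=3) with regular cycles dosed 10 mg/(kg·day) po in 2% Tween 80/0.5% methylcellulose with cherry flavoring for 28 days from cycle day 2. Serum estradiol and progesterone measured every 3 days. Necropsy on day 28. Uterine weights are of half the uterus; KI-67 and mitotic indices counted per 1000 cells. Values given as mean ± SE.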

Cynomolgus monkey [2] = experiment: Induction of early menses in cynomolgus monkey at 5 mg/kg, po; assay type: organism-based, Macaca fascicularis; design: dose 5 mg/kg, route oral; conditions: in vivo
[3] = biological target: T1, Estrogen receptor (Homo sapiens) (UniProt P03372); experiment: Agonist activity at human ER ligand binding domain expressed in african green monkey COS7 cells by Gal4 hybrid assay; assay type: cell-based; conditions: COS-7
T1 sequence (whole entry): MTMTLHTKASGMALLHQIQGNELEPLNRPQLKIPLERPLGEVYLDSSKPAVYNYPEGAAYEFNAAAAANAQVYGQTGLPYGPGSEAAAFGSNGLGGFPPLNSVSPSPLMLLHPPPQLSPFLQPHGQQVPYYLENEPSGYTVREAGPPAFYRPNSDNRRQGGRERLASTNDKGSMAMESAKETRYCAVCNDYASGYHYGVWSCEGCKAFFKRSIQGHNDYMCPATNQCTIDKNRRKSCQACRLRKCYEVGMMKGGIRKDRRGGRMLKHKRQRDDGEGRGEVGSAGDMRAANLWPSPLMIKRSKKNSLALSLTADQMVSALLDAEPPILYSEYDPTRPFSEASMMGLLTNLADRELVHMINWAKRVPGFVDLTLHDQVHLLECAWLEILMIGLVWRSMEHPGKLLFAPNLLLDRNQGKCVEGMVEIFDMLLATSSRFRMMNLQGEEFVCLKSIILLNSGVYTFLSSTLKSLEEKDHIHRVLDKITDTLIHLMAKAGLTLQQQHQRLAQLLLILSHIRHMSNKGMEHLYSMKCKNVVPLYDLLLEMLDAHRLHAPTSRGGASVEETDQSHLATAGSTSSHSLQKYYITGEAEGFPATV
In short: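 Gal4-steroid receptor LBD fusion plasmid plus GAL4_UAS (5 copies, E1b TATA)-luciferase reporter, 50 ng/well each, transfected 16 h into COS-7 cells grown in phenol red-free DMEM with 10% charcoal/dextran-treated FBS. Compound treatment 20 h, then luciferase read-out. Antagonist mode uses 3 nM aldosterone (hMR) or 5 nM 17β-estradiol (hER). Values are the average of at least duplicate determinations.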

[4] = AUC (0 to infinity) in Sprague-Dawley rat at 5 mg/kg, po; assay type: ADME, organism-based; design: time infinity, dose 5 mg/kg, route oral; conditions: plasma
Cynomolgus monkey [5] = experiment: Inhibition of ovulation in cynomolgus monkey assessed as luteal phase progesterone surge at 3 mg/kg; assay type: functional; conditions: Macaca fascicularis
In short: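 Normally cycling cynomolgus monkeys dosed orally, daily at 1, 3 or 10 mg/kg (n=4–6) or vehicle (n=2), in 2% Tween 80/0.5% methylcellulose for 30 days from cycle day 2. Serum sampled three times weekly; progesterone measured by radioimmunoassay to detect a luteal-phase rise as the sign of ovulation.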

Progesterone receptor = biological target: T2, Progesterone receptor (Homo sapiens, UniProt P06401); experiment: Antagonist activity at human PR expressed in human T47D cells assessed as inhibition of progesterone induced alkaline phosphatase; assay type: functional, cell-based
T2 sequence (P06401 whole entry): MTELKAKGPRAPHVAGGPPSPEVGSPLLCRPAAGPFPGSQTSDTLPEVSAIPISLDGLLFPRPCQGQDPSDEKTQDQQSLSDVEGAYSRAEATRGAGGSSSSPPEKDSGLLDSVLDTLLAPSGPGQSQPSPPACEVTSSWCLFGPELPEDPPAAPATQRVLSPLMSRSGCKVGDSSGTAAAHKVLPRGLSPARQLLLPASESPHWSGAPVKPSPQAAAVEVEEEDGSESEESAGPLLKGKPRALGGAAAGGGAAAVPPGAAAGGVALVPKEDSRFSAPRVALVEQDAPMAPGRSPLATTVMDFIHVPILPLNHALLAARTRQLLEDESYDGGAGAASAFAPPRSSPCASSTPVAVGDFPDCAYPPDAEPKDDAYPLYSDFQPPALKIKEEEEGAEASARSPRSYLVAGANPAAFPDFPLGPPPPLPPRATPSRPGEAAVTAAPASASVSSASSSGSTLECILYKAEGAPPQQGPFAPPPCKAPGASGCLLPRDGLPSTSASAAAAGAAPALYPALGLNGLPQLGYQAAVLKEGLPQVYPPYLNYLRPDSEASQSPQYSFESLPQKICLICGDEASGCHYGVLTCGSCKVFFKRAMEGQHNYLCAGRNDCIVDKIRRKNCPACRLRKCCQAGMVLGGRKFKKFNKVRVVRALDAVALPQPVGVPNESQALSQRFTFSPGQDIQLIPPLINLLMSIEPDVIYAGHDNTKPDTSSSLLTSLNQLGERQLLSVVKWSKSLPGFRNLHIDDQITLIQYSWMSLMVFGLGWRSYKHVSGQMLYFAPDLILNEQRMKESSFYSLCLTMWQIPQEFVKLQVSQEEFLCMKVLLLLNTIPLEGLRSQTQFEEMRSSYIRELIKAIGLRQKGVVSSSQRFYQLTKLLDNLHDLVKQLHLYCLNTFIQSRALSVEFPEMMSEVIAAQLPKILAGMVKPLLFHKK

Rhesus monkey [6] = experiment: Effect on cell proliferation in rhesus monkey assessed basalis mitotic index; assay type: functional, Macaca mulatta; in short: as §1
[7] = Volume of distribution at steady state in Sprague-Dawley rat at 0.5 mg/kg, iv; assay type: ADME, organism-based; design: dose 0.5 mg/kg, route intravenous; conditions: in vivo, read-out: Vdss
In short: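 Female Sprague–Dawley rats dosed as 1-in-4 cassette or discrete studies. iv in DMSO/PEG200 20:80; po in aqueous 2% Tween 80/0.5% methyl cellulose. Parameters reported: C0, Cmax, t1/2, plasma clearance, Vss, AUC0-inf and %F.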

[8] = AUC (0 to infinity) at steady state in cynomolgus monkey at 1 mg/kg, iv; assay type: ADME, organism-based, Macaca fascicularis; design: time infinity, dose 1 mg/kg, route intravenous; conditions: plasma

Structure (SMILES): Cn1c(C#N)ccc1-c1cc(F)c2c(c1)C(C)(C)C(=O)N2
- Activity (Rhesus monkey [1]): 105
- Activity (Cynomolgus monkey [2]): 75%
- Activity [3]: inactive
- AUC(0-inf) [4]: 7150 ng·h/mL
- ED50 (Cynomolgus monkey [5]): 1.6 mg/kg
- IC50 (Progesterone receptor): 5 nM
- Activity (Rhesus monkey [6]): 0
- Vd [7]: 2.9 L/kg
- AUC(0-inf) [8]: 2360 ng·h/mL
